Test results reported in ChEMBL document CHEMBL3407339, “A novel series of thiazolyl-pyrazoline derivatives: synthesis and evaluation of antifungal activity, cytotoxicity and genotoxicity” (Eur J Med Chem, 2015).
Values after ≈ are worked out from the molar mass of the structure shown.

Legend:
Salmonella typhimurium [1] = test: Mutagenicity in Salmonella typhimurium TA100 at 0.3125 mg/ml after 48 hrs by AMES MPF assay in absence of Sprague-Dawley rat liver microsomal S9 fraction relative to baseline; type: toxicity, organism-based; conditions: salmonella enterica subsp. enterica serovar typhimurium
Outline: (§1)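 Ames MPF fluctuation test with TA98/TA100. Overnight cultures (37 °C, 14–16 h) mixed with exposure medium; ±Aroclor-1254-induced rat liver S9 (final 4.5% v/v). Compounds in DMSO, 0.156–5 mg/mL. 90 min exposure at 37 °C, then indicator medium; 48 wells per concentration, 48 h at 37 °C, in triplicate. Yellow wells counted; fold induction over baseline (mean + 1 SD of zero-dose control).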

Salmonella typhimurium [2] = test: Mutagenicity in Salmonella typhimurium TA100 at 0.156 mg/ml after 48 hrs by AMES MPF assay in absence of Sprague-Dawley rat liver microsomal S9 fraction relative to baseline; type: toxicity, organism-based; conditions: salmonella enterica subsp. enterica serovar typhimurium; outline: as §1
Aspergillus flavus = test: Antifungal activity against Aspergillus flavus NRRL 980 after 72 hrs by broth microdilution assay; type: functional; conditions: NRRL 980, 72 h
Outline: (§2)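 Compounds dissolved in DMSO, diluted in sterile distilled water from 4 to 0.0039 mg/mL. Molds grown on PDA at 25 °C for 5 days, suspended in double-strength PDB at 10⁵ spores/mL. Incubated at 25 °C for 72 h; mycelial growth read under stereo microscope. MIC = lowest concentration inhibiting visible growth. Ketoconazole reference.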

Salmonella typhimurium [3] = test: Mutagenicity in Salmonella typhimurium TA98 at 5 mg/ml after 48 hrs by AMES MPF assay in absence of Sprague-Dawley rat liver microsomal S9 fraction relative to baseline; type: toxicity, organism-based; conditions: salmonella enterica subsp. enterica serovar typhimurium; outline: as §1
Salmonella typhimurium [4] = test: Mutagenicity in Salmonella typhimurium TA100 at 1.25 mg/ml after 48 hrs by AMES MPF assay in absence of Sprague-Dawley rat liver microsomal S9 fraction relative to baseline; type: toxicity, organism-based; conditions: salmonella enterica subsp. enterica serovar typhimurium; outline: as §1
Fusarium solani = test: Antifungal activity against Fusarium solani NRRL 13414 after 72 hrs by broth microdilution assay; type: functional; conditions: NRRL 13414, 72 h; outline: as §2
Salmonella typhimurium [5] = test: Mutagenicity in Salmonella typhimurium TA100 at 1.25 mg/ml after 48 hrs by AMES MPF assay in presence of Sprague-Dawley rat liver microsomal S9 fraction relative to baseline; type: toxicity, organism-based; conditions: salmonella enterica subsp. enterica serovar typhimurium; outline: as §1
Salmonella typhimurium [6] = test: Mutagenicity in Salmonella typhimurium TA100 at 0.3125 mg/ml after 48 hrs by AMES MPF assay in presence of Sprague-Dawley rat liver microsomal S9 fraction relative to baseline; type: toxicity, organism-based; conditions: salmonella enterica subsp. enterica serovar typhimurium; outline: as §1
[Candida] zeylanoides = Antifungal activity against Candida zeylanoides NRLL Y 1774 after 48 hrs by broth microdilution assay; type: functional; conditions: Dujonia zeylanoides, NRLL Y 1774, 48 h
Outline: (§3)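 Broth microdilution of DMSO stocks serially diluted in sterile water (4 to 0.0039 mg/mL). Yeasts grown on SDA at 37 °C for 24 h, suspended in double-strength PDB at 10⁵ spores/mL. Incubated at 37 °C for 48 h, then sprayed with 0.5% aqueous TTC. MIC = lowest concentration inhibiting visible growth. Ketoconazole reference.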

Pichia kudriavzevii = test: Antifungal activity against Candida krusei NRLL Y 7179 after 48 hrs by broth microdilution assay; type: functional; conditions: NRLL Y 7179, 48 h; outline: as §3
Salmonella typhimurium [7] = test: Mutagenicity in Salmonella typhimurium TA100 at 2.5 mg/ml after 48 hrs by AMES MPF assay in absence of Sprague-Dawley rat liver microsomal S9 fraction relative to baseline; type: toxicity, organism-based; conditions: salmonella enterica subsp. enterica serovar typhimurium; outline: as §1
Candida albicans = test: Antifungal activity against Candida albicans ATCC 90028 after 48 hrs by broth microdilution assay; type: functional; conditions: ATCC 90028, 48 h; outline: as §3
Salmonella typhimurium [8] = test: Mutagenicity in Salmonella typhimurium TA100 at 5 mg/ml after 48 hrs by AMES MPF assay in presence of Sprague-Dawley rat liver microsomal S9 fraction relative to baseline; type: toxicity, organism-based; conditions: salmonella enterica subsp. enterica serovar typhimurium; outline: as §1
Salmonella typhimurium [9] = test: Mutagenicity in Salmonella typhimurium TA98 at 2.5 mg/ml after 48 hrs by AMES MPF assay in presence of Sprague-Dawley rat liver microsomal S9 fraction relative to baseline; type: toxicity, organism-based; conditions: salmonella enterica subsp. enterica serovar typhimurium; outline: as §1
Salmonella typhimurium [10] = test: Mutagenicity in Salmonella typhimurium TA98 at 2.5 mg/ml after 48 hrs by AMES MPF assay in absence of Sprague-Dawley rat liver microsomal S9 fraction relative to baseline; type: toxicity, organism-based; conditions: salmonella enterica subsp. enterica serovar typhimurium; outline: as §1
Salmonella typhimurium [11] = test: Mutagenicity in Salmonella typhimurium TA98 at 0.156 mg/ml after 48 hrs by AMES MPF assay in absence of Sprague-Dawley rat liver microsomal S9 fraction relative to baseline; type: toxicity, organism-based; conditions: salmonella enterica subsp. enterica serovar typhimurium; outline: as §1
Aspergillus niger = test: Antifungal activity against Aspergillus niger ATCC 1094 after 72 hrs by broth microdilution assay; type: functional; conditions: ATCC 1094, 72 h; outline: as §2
Salmonella typhimurium [12] = test: Mutagenicity in Salmonella typhimurium TA98 at 1.25 mg/ml after 48 hrs by AMES MPF assay in absence of Sprague-Dawley rat liver microsomal S9 fraction relative to baseline; type: toxicity, organism-based; conditions: salmonella enterica subsp. enterica serovar typhimurium; outline: as §1
[13] = Cytotoxicity against mouse NIH/3T3 cells after 24 hrs by XTT assay; type: cell-based; conditions: NIH3T3, 24 h
Outline: (§4)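 A549 cells in RPMI and NIH/3T3 cells in DMEM, each with fetal calf serum, antibiotics and 7.5% NaHCO₃, at 37 °C, 5% CO₂. Seeded at 20,000 cells/well, 24 h, then compounds added in medium at 500–3.9 doses (final DMSO <0.1%) for 24 h. XTT read after 3 h at 480 nm (ref 680 nm). IC₅₀ by non-linear regression; triplicates; cisplatin control.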

Salmonella typhimurium [14] = test: Mutagenicity in Salmonella typhimurium TA100 at 5 mg/ml after 48 hrs by AMES MPF assay in absence of Sprague-Dawley rat liver microsomal S9 fraction relative to baseline; type: toxicity, organism-based; conditions: salmonella enterica subsp. enterica serovar typhimurium; outline: as §1
Salmonella typhimurium [15] = test: Mutagenicity in Salmonella typhimurium TA98 at 1.25 mg/ml after 48 hrs by AMES MPF assay in presence of Sprague-Dawley rat liver microsomal S9 fraction relative to baseline; type: toxicity, organism-based; conditions: salmonella enterica subsp. enterica serovar typhimurium; outline: as §1
Salmonella typhimurium [16] = test: Mutagenicity in Salmonella typhimurium TA98 at 0.625 mg/ml after 48 hrs by AMES MPF assay in presence of Sprague-Dawley rat liver microsomal S9 fraction relative to baseline; type: toxicity, organism-based; conditions: salmonella enterica subsp. enterica serovar typhimurium; outline: as §1
Salmonella typhimurium [17] = test: Mutagenicity in Salmonella typhimurium TA98 at 0.3125 mg/ml after 48 hrs by AMES MPF assay in absence of Sprague-Dawley rat liver microsomal S9 fraction relative to baseline; type: toxicity, organism-based; conditions: salmonella enterica subsp. enterica serovar typhimurium; outline: as §1
Aspergillus parasiticus = test: Antifungal activity against Aspergillus parasiticus NRRL 465 after 72 hrs by broth microdilution assay; type: functional; conditions: NRRL 465, 72 h; outline: as §2
Salmonella typhimurium [18] = test: Mutagenicity in Salmonella typhimurium TA100 at 0.625 mg/ml after 48 hrs by AMES MPF assay in presence of Sprague-Dawley rat liver microsomal S9 fraction relative to baseline; type: toxicity, organism-based; conditions: salmonella enterica subsp. enterica serovar typhimurium; outline: as §1
Salmonella typhimurium [19] = test: Mutagenicity in Salmonella typhimurium TA100 at 2.5 mg/ml after 48 hrs by AMES MPF assay in presence of Sprague-Dawley rat liver microsomal S9 fraction relative to baseline; type: toxicity, organism-based; conditions: salmonella enterica subsp. enterica serovar typhimurium; outline: as §1
Candida parapsilosis = test: Antifungal activity against Candida parapsilosis NRLL Y 12696 after 48 hrs by broth microdilution assay; type: functional; conditions: Lodderomyces parapsilosis, NRLL Y 12696, 48 h; outline: as §3
Salmonella typhimurium [20] = test: Mutagenicity in Salmonella typhimurium TA98 at 5 mg/ml after 48 hrs by AMES MPF assay in presence of Sprague-Dawley rat liver microsomal S9 fraction relative to baseline; type: toxicity, organism-based; conditions: salmonella enterica subsp. enterica serovar typhimurium; outline: as §1
A549 = test: Antiproliferative activity against human A549 cells after 24 hrs by XTT assay; type: functional, cell-based; conditions: A549, 24 h; outline: as §4
Salmonella typhimurium [21] = test: Mutagenicity in Salmonella typhimurium TA98 at 0.3125 mg/ml after 48 hrs by AMES MPF assay in presence of Sprague-Dawley rat liver microsomal S9 fraction relative to baseline; type: toxicity, organism-based; conditions: salmonella enterica subsp. enterica serovar typhimurium; outline: as §1
Salmonella typhimurium [22] = test: Mutagenicity in Salmonella typhimurium TA100 at 0.625 mg/ml after 48 hrs by AMES MPF assay in absence of Sprague-Dawley rat liver microsomal S9 fraction relative to baseline; type: toxicity, organism-based; conditions: salmonella enterica subsp. enterica serovar typhimurium; outline: as §1
Candida tropicalis = test: Antifungal activity against Candida tropicalis NRLL Y 12968 after 48 hrs by broth microdilution assay; type: functional; conditions: NRLL Y 12968, 48 h; outline: as §3
Nakaseomyces glabratus = test: Antifungal activity against Candida glabrata clinical isolate after 48 hrs by broth microdilution assay; type: functional; outline: as §3
Salmonella typhimurium [23] = test: Mutagenicity in Salmonella typhimurium TA98 at 0.625 mg/ml after 48 hrs by AMES MPF assay in absence of Sprague-Dawley rat liver microsomal S9 fraction relative to baseline; type: toxicity, organism-based; conditions: salmonella enterica subsp. enterica serovar typhimurium; outline: as §1
Salmonella typhimurium [24] = test: Mutagenicity in Salmonella typhimurium TA98 at 0.156 mg/ml after 48 hrs by AMES MPF assay in presence of Sprague-Dawley rat liver microsomal S9 fraction relative to baseline; type: toxicity, organism-based; conditions: salmonella enterica subsp. enterica serovar typhimurium; outline: as §1
Salmonella typhimurium [25] = test: Mutagenicity in Salmonella typhimurium TA100 at 0.156 mg/ml after 48 hrs by AMES MPF assay in presence of Sprague-Dawley rat liver microsomal S9 fraction relative to baseline; type: toxicity, organism-based; conditions: salmonella enterica subsp. enterica serovar typhimurium; outline: as §1

- MIC (Aspergillus flavus): 125 µg/mL (≈ 281 µM)
- MIC (Fusarium solani): 250 µg/mL (≈ 562 µM)
- MIC ([Candida] zeylanoides): 250 µg/mL (≈ 562 µM)
- MIC (Pichia kudriavzevii): 250 µg/mL (≈ 562 µM)
- MIC (Candida albicans): 250 µg/mL (≈ 562 µM)
- MIC (Aspergillus niger): 250 µg/mL (≈ 562 µM)
- MIC (Aspergillus parasiticus): 250 µg/mL (≈ 562 µM)
- MIC (Candida parapsilosis): 250 µg/mL (≈ 562 µM)
- IC50 (A549): 322 µg/mL (≈ 724 µM)
- MIC (Candida tropicalis): 250 µg/mL (≈ 562 µM)
- MIC (Nakaseomyces glabratus): 125 µg/mL (≈ 281 µM)
Structure (SMILES): Cc1ccc(C2=NN(c3nc(-c4ccc(C#N)cc4)cs3)C(c3ccc(F)cc3)C2)s1 (stereo unspecified)
- fold change (FC) (Salmonella typhimurium [1]): 0.74
- fold change (FC) (Salmonella typhimurium [2]): 0.8
- fold change (FC) (Salmonella typhimurium [3]): 1.33
- fold change (FC) (Salmonella typhimurium [4]): 0.31
- fold change (FC) (Salmonella typhimurium [5]): 0.7
- fold change (FC) (Salmonella typhimurium [6]): 0.94
- fold change (FC) (Salmonella typhimurium [7]): 0.31
- fold change (FC) (Salmonella typhimurium [8]): 1.01
- fold change (FC) (Salmonella typhimurium [9]): 0.89
- fold change (FC) (Salmonella typhimurium [10]): 1.56
- fold change (FC) (Salmonella typhimurium [11]): 1.78
- fold change (FC) (Salmonella typhimurium [12]): 1.11
- IC50 [13]: 250 µg/mL (≈ 562 µM)
- fold change (FC) (Salmonella typhimurium [14]): 0.8
- fold change (FC) (Salmonella typhimurium [15]): 0.44
- fold change (FC) (Salmonella typhimurium [16]): 1.07
- fold change (FC) (Salmonella typhimurium [17]): 1.56
- fold change (FC) (Salmonella typhimurium [18]): 0.86
- fold change (FC) (Salmonella typhimurium [19]): 0.55
- fold change (FC) (Salmonella typhimurium [20]): 1.16
- fold change (FC) (Salmonella typhimurium [21]): 0.18
- fold change (FC) (Salmonella typhimurium [22]): 0.74
- fold change (FC) (Salmonella typhimurium [23]): 1.11
- fold change (FC) (Salmonella typhimurium [24]): 0.27
- fold change (FC) (Salmonella typhimurium [25]): 1.01
